Assay results published in ChEMBL document CHEMBL3616442, “Unconventional Knoevenagel-type indoles: Synthesis and cell-based studies for the identification of pro-apoptotic agents” (Eur J Med Chem, 2015).

What was measured:
[1] = Growth inhibition of human BT549 cells after 48 hrs by sulforhodamine B assay; type: functional; settings: BT-549, 48 h
Summary of the method: (§1)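 NCI 60-cell-line screen. Compounds tested at five 10-fold dilutions from 10^-4 to 10^-8 M. Cells exposed for the last 48 h of a 72 h incubation, growth estimated by sulforhodamine B protein assay. GI50 is the concentration giving 50% growth inhibition. Values beyond the tested range are expressed as greater or lesser than the extreme concentration.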

A549 = experiment: Growth inhibition of human A549 cells after 48 hrs by sulforhodamine B assay; type: functional; settings: A549, 48 h; summary of the method: as §1
[2] = Growth inhibition of human NCI-ADR-RES cells after 48 hrs by sulforhodamine B assay; type: functional; summary of the method: as §1
SNB-75 = experiment: Growth inhibition of human SNB75 cells after 48 hrs by sulforhodamine B assay; type: functional; settings: SNB-75, 48 h
PC-3 = experiment: Growth inhibition of human PC3 cells after 48 hrs by sulforhodamine B assay; type: functional; settings: PC-3, 48 h
MDA-MB-435 = experiment: Growth inhibition of human MDA-MB-435 cells after 48 hrs by sulforhodamine B assay; type: functional; settings: MDA-MB-435, 48 h; summary of the method: as §1
[3] = Growth inhibition of human Hs 578T cells after 48 hrs by sulforhodamine B assay; type: functional; summary of the method: as §1
OVCAR-8 = experiment: Growth inhibition of human OVCAR8 cells after 48 hrs by sulforhodamine B assay; type: functional; settings: OVCAR-8, 48 h
UO-31 = experiment: Growth inhibition of human UO31 cells after 48 hrs by sulforhodamine B assay; type: functional; settings: UO-31, 48 h
[4] = Growth inhibition of human HCC2998 cells after 48 hrs by sulforhodamine B assay; type: functional; settings: HCC 2998, 48 h; summary of the method: as §1
SW-620 = experiment: Growth inhibition of human SW620 cells after 48 hrs by sulforhodamine B assay; type: functional; settings: SW-620, 48 h
CAKI-1 = experiment: Growth inhibition of human CAKI-1 cells after 48 hrs by sulforhodamine B assay; type: functional; settings: CAKI-1, 48 h; summary of the method: as §1
DU-145 = experiment: Growth inhibition of human DU145 cells after 48 hrs by sulforhodamine B assay; type: functional; settings: DU-145, 48 h; summary of the method: as §1
[5] = Growth inhibition of human SF295 cells after 48 hrs by sulforhodamine B assay; type: functional; settings: SF-295, 48 h
M14 = experiment: Growth inhibition of human M14 cells after 48 hrs by sulforhodamine B assay; type: functional; settings: M14, 48 h; summary of the method: as §1
MDA-MB-231 = experiment: Growth inhibition of human MDA-MB-231 cells after 48 hrs by sulforhodamine B assay; type: functional; settings: MDA-MB-231, 48 h; summary of the method: as §1
SK-OV-3 = experiment: Growth inhibition of human SKOV3 cells after 48 hrs by sulforhodamine B assay; type: functional; settings: SK-OV-3, 48 h
KM12 = experiment: Growth inhibition of human KM12 cells after 48 hrs by sulforhodamine B assay; type: functional; settings: KM12, 48 h; summary of the method: as §1
SN12C = experiment: Growth inhibition of human SN12C cells after 48 hrs by sulforhodamine B assay; type: functional
IGROV-1 = experiment: Growth inhibition of human IGROV1 cells after 48 hrs by sulforhodamine B assay; type: functional; settings: IGROV-1, 48 h; summary of the method: as §1
HOP-62 = experiment: Growth inhibition of human HOP62 cells after 48 hrs by sulforhodamine B assay; type: functional; settings: HOP-62, 48 h; summary of the method: as §1
786-0 = experiment: Growth inhibition of human 786-0 cells after 48 hrs by sulforhodamine B assay; type: functional; settings: 786-0, 48 h; summary of the method: as §1
[6] = Growth inhibition of human RPMI8226 cells after 48 hrs by sulforhodamine B assay; type: functional; settings: RPMI-8226, 48 h
A498 = experiment: Growth inhibition of human A498 cells after 48 hrs by sulforhodamine B assay; type: functional; settings: A498, 48 h; summary of the method: as §1
SR = experiment: Growth inhibition of human SR cells after 48 hrs by sulforhodamine B assay; type: functional
[7] = Growth inhibition of human HOP92 cells after 48 hrs by sulforhodamine B assay; type: functional; settings: HOP-92, 48 h; summary of the method: as §1
[8] = Growth inhibition of human MOLT4 cells after 48 hrs by sulforhodamine B assay; type: functional; settings: MOLT-4, 48 h; summary of the method: as §1
[9] = Growth inhibition of human RXF393 cells after 48 hrs by sulforhodamine B assay; type: functional; settings: RXF 393, 48 h
TK-10 = experiment: Growth inhibition of human TK10 cells after 48 hrs by sulforhodamine B assay; type: functional; settings: TK-10, 48 h
NCI-H23 = experiment: Growth inhibition of human NCI-H23 cells after 48 hrs by sulforhodamine B assay; type: functional; settings: NCI-H23, 48 h; summary of the method: as §1
NCI-H322M = experiment: Growth inhibition of human NCI-H322M cells after 48 hrs by sulforhodamine B assay; type: functional; summary of the method: as §1
MCF7 = experiment: Growth inhibition of human MCF7 cells after 48 hrs by sulforhodamine B assay; type: functional; settings: MCF7, 48 h; summary of the method: as §1
MDA-MB-468 = experiment: Growth inhibition of human MDA-MB-468 cells after 48 hrs by sulforhodamine B assay; type: functional; settings: MDA-MB-468, 48 h; summary of the method: as §1
NCI-H460 = experiment: Growth inhibition of human NCI-H460 cells after 48 hrs by sulforhodamine B assay; type: functional; settings: NCI-H460, 48 h; summary of the method: as §1
[10] = Growth inhibition of human EKVX cells after 48 hrs by sulforhodamine B assay; type: functional; summary of the method: as §1
OVCAR-5 = experiment: Growth inhibition of human OVCAR5 cells after 48 hrs by sulforhodamine B assay; type: functional; settings: OVCAR-5, 48 h
NCI-H226 = experiment: Growth inhibition of human NCI-H226 cells after 48 hrs by sulforhodamine B assay; type: functional; settings: NCI-H226, 48 h; summary of the method: as §1
Malme-3M = experiment: Growth inhibition of human MALME-3M cells after 48 hrs by sulforhodamine B assay; type: functional; summary of the method: as §1
HCT-15 = experiment: Growth inhibition of human HCT15 cells after 48 hrs by sulforhodamine B assay; type: functional; settings: HCT-15, 48 h; summary of the method: as §1
SK-MEL-28 = experiment: Growth inhibition of human SK-MEL-28 cells after 48 hrs by sulforhodamine B assay; type: functional; settings: SK-MEL-28, 48 h
MT4 = experiment: Antiproliferative activity against human MT4 cells after 96 hrs by MTT assay; type: functional, cell-based; settings: MT4, 96 h
Summary of the method: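 Exponentially growing MT-4 cells (CD4+ human T-cells carrying integrated HTLV-1 genome), seeded at 1×10^5 cells/mL in RPMI-1640 with 10% FCS and antibiotics. Serial dilutions of compound (DMSO stock 100 mM, diluted in medium), 37 °C, 5% CO₂, 96 h. Viability read by MTT. 50% inhibition versus untreated controls by linear regression. Mean ± SD of three independent determinations.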

UACC-257 = experiment: Growth inhibition of human UACC257 cells after 48 hrs by sulforhodamine B assay; type: functional; settings: UACC-257, 48 h
SF-268 = experiment: Growth inhibition of human SF268 cells after 48 hrs by sulforhodamine B assay; type: functional; settings: SF-268, 48 h
HCT-116 = experiment: Growth inhibition of human HCT116 cells after 48 hrs by sulforhodamine B assay; type: functional; settings: HCT-116, 48 h; summary of the method: as §1
T47D = experiment: Growth inhibition of human T47D cells after 48 hrs by sulforhodamine B assay; type: functional
OVCAR-4 = experiment: Growth inhibition of human OVCAR4 cells after 48 hrs by sulforhodamine B assay; type: functional; settings: OVCAR-4, 48 h; summary of the method: as §1
[11] = Growth inhibition of human SF539 cells after 48 hrs by sulforhodamine B assay; type: functional; settings: SF-539, 48 h
NCI-H522 = experiment: Growth inhibition of human NCI-H522 cells after 48 hrs by sulforhodamine B assay; type: functional; settings: NCI-H522, 48 h; summary of the method: as §1
[12] = Growth inhibition of human COLO205 cells after 48 hrs by sulforhodamine B assay; type: functional; settings: COLO 205, 48 h; summary of the method: as §1
UACC-62 = experiment: Growth inhibition of human UACC62 cells after 48 hrs by sulforhodamine B assay; type: functional; settings: UACC-62, 48 h
HT-29 = experiment: Growth inhibition of human HT-29 cells after 48 hrs by sulforhodamine B assay; type: functional; settings: HT-29, 48 h; summary of the method: as §1
[13] = Growth inhibition of human LOXIMVI cells after 48 hrs by sulforhodamine B assay; type: functional; settings: LOX IMVI; summary of the method: as §1
SNB-19 = experiment: Growth inhibition of human SNB19 cells after 48 hrs by sulforhodamine B assay; type: functional; settings: SNB-19, 48 h
U-251 = experiment: Growth inhibition of human U251 cells after 48 hrs by sulforhodamine B assay; type: functional; settings: U-251, 48 h
SK-MEL-2 = experiment: Growth inhibition of human SK-MEL-2 cells after 48 hrs by sulforhodamine B assay; type: functional; settings: SK-MEL-2, 48 h
OVCAR-3 = experiment: Growth inhibition of human OVCAR3 cells after 48 hrs by sulforhodamine B assay; type: functional; settings: OVCAR-3, 48 h; summary of the method: as §1
ACHN = experiment: Growth inhibition of human ACHN cells after 48 hrs by sulforhodamine B assay; type: functional; summary of the method: as §1

Compound: COC(=O)/C(=C\c1c(C)[nH]c2ccccc12)S(=O)(=O)c1ccccc1
- GI50 [1]: 5.4 µM
- GI50 (A549): 4.9 µM
- GI50 [2]: 4.2 µM
- GI50 (SNB-75): 3.1 µM
- GI50 (PC-3): 5.6 µM
- GI50 (MDA-MB-435): 2.9 µM
- GI50 [3]: 2.9 µM
- GI50 (OVCAR-8): 3.9 µM
- GI50 (UO-31): 4.4 µM
- GI50 [4]: 4.9 µM
- GI50 (SW-620): 5.2 µM
- GI50 (CAKI-1): 3.3 µM
- GI50 (DU-145): 2.9 µM
- GI50 [5]: 3.1 µM
- GI50 (M14): 4.4 µM
- GI50 (MDA-MB-231): 2.7 µM
- GI50 (SK-OV-3): 9.3 µM
- GI50 (KM12): 2.4 µM
- GI50 (SN12C): 2.6 µM
- GI50 (IGROV-1): 1.5 µM
- GI50 (HOP-62): 7.7 µM
- GI50 (786-0): 8.2 µM
- GI50 [6]: 3.2 µM
- GI50 (A498): 5.5 µM
- GI50 (SR): 1.1 µM
- GI50 [7]: 4.1 µM
- GI50 [8]: 1.9 µM
- GI50 [9]: 3.6 µM
- GI50 (TK-10): 8.1 µM
- GI50 (NCI-H23): 4.8 µM
- GI50 (NCI-H322M): 8.8 µM
- GI50 (MCF7): 2.8 µM
- GI50 (MDA-MB-468): 6.3 µM
- GI50 (NCI-H460): 3 µM
- GI50 [10]: 5 µM
- GI50 (OVCAR-5): 17.4 µM
- GI50 (NCI-H226): 4.3 µM
- GI50 (Malme-3M): 7.3 µM
- GI50 (HCT-15): 3.1 µM
- GI50 (SK-MEL-28): 5.8 µM
- EC50 (MT4): 31 µM
- GI50 (UACC-257): 7 µM
- GI50 (SF-268): 3.3 µM
- GI50 (HCT-116): 3.8 µM
- GI50 (T47D): 3.2 µM
- GI50 (OVCAR-4): 5.7 µM
- GI50 [11]: 3.4 µM
- GI50 (NCI-H522): 3.2 µM
- GI50 [12]: 7.5 µM
- GI50 (UACC-62): 2.8 µM
- GI50 (HT-29): 5.2 µM
- GI50 [13]: 2 µM
- GI50 (SNB-19): 7.6 µM
- GI50 (U-251): 3.4 µM
- GI50 (SK-MEL-2): 10.6 µM
- GI50 (OVCAR-3): 2.7 µM
- GI50 (ACHN): 5.5 µM
